Screening results as filed in PubChem.
This is a sample that favours compounds with a hit; in the whole collection about 3.4% have one here.
APOBEC3A inh: blocks human APOBEC3A ssDNA deamination. P31941. recombinant A3A, FAM/TAMRA ssDNA deamination fluorescence. inhibition, % at 20 µM. 330,000 tested, 0.41% active. AID 493011;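 active means at least 40% inhibition at 20 µM here, with at most 30% in a related deaminase screen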
AHR act: human AHR activation | P35869 | AHR-responsive luciferase reporter cells, luminescence | activation, % at 5 µM | 320,000 tested, 2.5% active; in the data active means activation above about 47%
Arr AP2 block: inhibitors of human beta-arrestin and AP2 interaction. FITC-arrestin peptide / GST-AP2 beads, flow cytometry; AP2 beta2 appendage carries R879A mutation. 340,000 tested, 0.31% active. inhibition, % at 10 µM;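 active means inhibition above a set limit, near 3 SD of compounds lacking own fluorescence, cut at about 54% in these data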
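System: GST-AP2 R879A glutathione beads. Medium: PBS with 0.05% Tween 20 and 0.1% BSA. Also added: FITC-arrestin peptide, 50 nM. Incubation: 12 min plus 1 h, RT. Measured by: high-throughput flow cytometry of beads, ex 488, em 535 nm. Evaluation: percent drop in bead-associated FITC signal.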
PolyA inh: yeast polyadenylation inhibition | AID 1875 | S. cerevisiae SKY197-pL101 polyadenylation reporter, beta-gal luminescence; efflux-impaired pdr1/pdr3 knockout yeast; score 100 = 6 SD above DMSO | activity score, % at 12 µM | 300,000 tested, 0.02% active;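 active means lowest replicate activity score at least 50, where 100 means six control SD above control mean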;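 further: yeast exposed to compound for 9 h at 30 °C; higher score means more reporter readthrough which indicates perturbed polyadenylation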
APOBEC3G inh: APOBEC3G (human) deaminase inhibition; Q9HC16; AID 493012; 330,000 tested, 0.28% active; recombinant A3G, ssDNA deamination FAM/TAMRA fluorescence; inhibition, % at 20 µM;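 active means inhibition of at least 40% at 20 µM, with no more than 30% in the related APOBEC3A deaminase screen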
UCH37 inh: inhibitors of human deubiquitinating enzyme UCH37; Q9Y5K5; purified proteasome/UCH37, Ub-AMC cleavage fluorescence; inhibition, % (test concentration not listed); 330,000 tested, 0.33% active; AID 588478;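 active means mean inhibition over replicate wells above about 20%, limit read from the data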
Target sequence (Q9Y5K5 whole entry, looked up): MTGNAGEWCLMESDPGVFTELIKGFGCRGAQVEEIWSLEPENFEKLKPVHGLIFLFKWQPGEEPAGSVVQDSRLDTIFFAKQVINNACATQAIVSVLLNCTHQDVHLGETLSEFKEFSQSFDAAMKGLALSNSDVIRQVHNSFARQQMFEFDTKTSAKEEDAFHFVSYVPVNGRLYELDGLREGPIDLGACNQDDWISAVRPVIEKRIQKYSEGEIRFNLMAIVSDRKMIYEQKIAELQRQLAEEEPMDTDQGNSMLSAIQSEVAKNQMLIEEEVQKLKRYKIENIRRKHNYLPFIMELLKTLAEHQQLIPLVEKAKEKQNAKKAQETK
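Material: Human UCH37 enzyme supplied as purified proteasome complex | Schedule: 30 min preincubation with enzyme, 25 min cleavage at room temperature | Detection: AMC fluorescence 355/460 nm | Measure: % inhibition of Ub-AMC cleavage fluorescence | Controls: Wells without proteasome as full block, compound-free enzyme plus substrate as uninhibited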
AHR act confirm: confirmation of human aryl hydrocarbon receptor activators. human cells, AHR-responsive luciferase reporter, luminescence. shares compounds with AHR act. AID 2845. 2,300 tested, 87% active. activation, % at 9 µM; in the data active means activation above about 49%;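 further: HepG2 hepatoma cells carrying a DRE-driven firefly luciferase reporter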
PXR act counter: counter-screen for AHR activators: human PXR activators; shares compounds with AHR act; cell-based PXR reporter, luciferase luminescence; activation, % at 11.6 µM; 2,300 tested, 88% active; in the data active means activation above about 11%;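 further: human hepatoma DPX-2 cells expressing full-length human PXR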
Target sequence (O75469 whole entry, looked up): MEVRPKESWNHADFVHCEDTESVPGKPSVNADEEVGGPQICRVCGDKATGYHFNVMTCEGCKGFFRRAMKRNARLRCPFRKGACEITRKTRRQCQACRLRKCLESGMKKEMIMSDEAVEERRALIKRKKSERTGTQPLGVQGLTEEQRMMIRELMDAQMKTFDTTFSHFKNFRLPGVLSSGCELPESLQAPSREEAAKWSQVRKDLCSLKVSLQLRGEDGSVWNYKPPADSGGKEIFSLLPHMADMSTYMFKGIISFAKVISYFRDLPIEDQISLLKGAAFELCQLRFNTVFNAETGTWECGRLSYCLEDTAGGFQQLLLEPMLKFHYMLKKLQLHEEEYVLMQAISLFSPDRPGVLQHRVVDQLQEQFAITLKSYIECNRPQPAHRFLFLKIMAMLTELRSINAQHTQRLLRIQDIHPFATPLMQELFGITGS
Large screens that a line does not name were inactive (follow-up assays come after a bar, where shown).

Nc1nc2ccccc2cc1-c1cccs1	none
COc1ccc(N(CCCN2C(=O)c3cccc4cccc(c34)C2=O)C(=O)c2cccc(OC)c2)cc1	AHR act 87.5 | AHR act confirm 99.1 | PXR act counter 119.5
Cc1nn(-c2ccccc2)c2nc(Cl)c(C(=O)O)cc12	none
COc1ccc(C=NNc2ncnc(Cl)c2N)cc1OC	none (no result: APOBEC3A inh, AHR act, Arr AP2 block, PolyA inh, APOBEC3G inh)
CC(=NNc1cccc([N+](=O)[O-])c1)c1cc2ccccc2o1	none (no result: APOBEC3A inh, AHR act, Arr AP2 block, PolyA inh, APOBEC3G inh)
O=c1[nH]c(/C=C/c2ccccc2OC(F)F)nc2c1cnn2-c1ccccc1	AHR act 85.2 | AHR act confirm inactive | PXR act counter 33.2
CC(=O)CN1Cc2ccccc2C1=NC(=O)Nc1ccccc1	none (no result: APOBEC3A inh, AHR act, Arr AP2 block, PolyA inh, APOBEC3G inh)
COc1ccccc1CN1CCc2c([nH]c3ccccc23)C1	AHR act 98.7 | AHR act confirm 89.7 | PXR act counter 27.1
Nc1ccc2nc(-c3ccccn3)[nH]c2c1	none
CC(=NNC(=O)Cc1c(C)[nH][nH]c1=O)c1ccc(Cl)c(Cl)c1	none (no result: APOBEC3A inh, AHR act, Arr AP2 block, PolyA inh, APOBEC3G inh)
Cc1cccc2c1NC(=O)/C2=C\C(=O)c1cccs1	AHR act 84.2 | AHR act confirm 112.8 | PXR act counter 116.5
O=C(NC(=S)NCc1ccccc1)c1ccc2c(c1)OCO2	AHR act 84 | AHR act confirm 61 | PXR act counter 19
COc1cccc(NC(=O)Nc2cc(NC(=O)Nc3cccc(OC)c3)c(C)nc2C)c1	AHR act 91 | AHR act confirm 50 | PXR act counter 15
O=C(NN=Cc1cnc(N2CCCCC2)s1)c1ccc(Cl)cc1	none (no result: APOBEC3A inh, AHR act, Arr AP2 block, PolyA inh, APOBEC3G inh)
c1ccn2c(SCc3ccc4c(c3)OCCO4)nnc2c1	none (no result: PolyA inh)
Cc1cc(CC(C)C)n(-c2nc3ccccc3c(=O)n2OCc2ccccc2)n1	AHR act 87 | AHR act confirm 99 | PXR act counter 74
O=C1c2ccccc2C(=O)c2c1ncn2-c1ccccc1	AHR act 87.2 | AHR act confirm 129.7 | PXR act counter 32.6
O=C(N/N=C/c1ccc2c(c1)OCO2)c1ccc2c(c1)OCO2	AHR act 115 (no result: UCH37 inh) | AHR act confirm 93 | PXR act counter 25
O=C1c2cccc3cccc(c23)C(=O)N1CCCSc1ncn[nH]1	AHR act 101.2 | AHR act confirm 87.8 | PXR act counter 57.4
C/C(=C\C(=O)c1ccccc1)NNc1nc2ccccc2s1	AHR act 97.2 | AHR act confirm inactive | PXR act counter 53.7
COc1cccc(NC(=O)CN(C)CC(=O)Nc2ccc3c(c2)OCO3)c1	none (no result: PolyA inh)
O=C(NN=Cc1cccc(OC(=O)c2ccco2)c1)c1ccc(F)cc1	none (no result: APOBEC3A inh, AHR act, Arr AP2 block, PolyA inh, APOBEC3G inh)
C=CCn1cc(C=NNC(=O)c2cc3c(ccc4ccccc43)o2)c2ccccc21	none (no result: APOBEC3A inh, AHR act, Arr AP2 block, PolyA inh, APOBEC3G inh)
COc1cc(NC(=O)C/C(C)=N/NC(=O)C(=O)NCCO)c(OC)cc1Cl	AHR act 81.5 (no result: UCH37 inh) | AHR act confirm inactive | PXR act counter 10.7
Cc1csc2nc(O)c(C(=O)NC3CCCCC3)c(=O)n12	PolyA inh inconclusive
CCN(CC)c1ccc(C=NN2CCN(Cc3ccccc3Cl)CC2)cc1	none (no result: APOBEC3A inh, AHR act, Arr AP2 block, PolyA inh, APOBEC3G inh)
Cn1c(N2CCOCC2)c(C=NOC(=O)c2ccc(F)cc2)c2ccccc21	none (no result: APOBEC3A inh, AHR act, Arr AP2 block, PolyA inh, APOBEC3G inh)
NC(=S)NN=C1CC(n2nnn(-c3cccc(Cl)c3)c2=S)C2COC1O2 (stereo not drawn)	none (no result: APOBEC3A inh, AHR act, Arr AP2 block, PolyA inh, APOBEC3G inh)
O=C(N/N=C/c1ccc(-c2ccccc2[N+](=O)[O-])o1)c1cncc(Br)c1	AHR act 83 (no result: UCH37 inh) | AHR act confirm 76
Cc1ccccc1NC(=O)/C(C#N)=C\c1ccsc1	AHR act 84 | AHR act confirm 50 | PXR act counter 62
Nc1cccc2c1C(=O)N(CCOc1ccc(F)cc1)C2=O	AHR act 97.7 | AHR act confirm 86.7 | PXR act counter 28.6
O=C1c2ccccc2C(=O)N1CCCCN(C(=O)c1ccc([N+](=O)[O-])cc1)c1ccc(Cl)cc1	AHR act 89.6 | AHR act confirm 89.7 | PXR act counter 214.4
OCCNc1nc(-c2ccccc2)nc2c1oc1ccccc12	AHR act 103.8 | AHR act confirm 95.8 | PXR act counter 26.1
COc1ccc(C(C)=NNC(=O)c2ccc(CSc3nncn3C)cc2)cc1	none (no result: APOBEC3A inh, AHR act, Arr AP2 block, PolyA inh, APOBEC3G inh)
Cc1ccc(OCC(=O)N/N=C/c2cn[nH]c2-c2ccc(Cl)c(Cl)c2)cc1	none (no result: UCH37 inh)
COC(=O)c1ccccc1NC(=O)NCCc1ccccc1OC	AHR act 88 (no result: UCH37 inh) | AHR act confirm 110 | PXR act counter 32
CC(C)=CCC/C(C)=C/CCC(C)=NO	none (no result: APOBEC3A inh, AHR act, Arr AP2 block, PolyA inh, APOBEC3G inh)
CN(C)c1nc(N)nc(-c2nc3ccccc3s2)n1	AHR act 79.7 | AHR act confirm 167.0
Cc1ccc(/C=N\Nc2nc3ccc(Cl)cc3[nH]2)o1	AHR act 165.0 (no result: UCH37 inh) | AHR act confirm 116.7 | PXR act counter 22.3
Cn1c(NC(=O)c2cccc(C(F)(F)F)c2)cc(=O)n(C)c1=O	AHR act 136 | AHR act confirm 120 | PXR act counter 16
O=C(Nc1nccs1)c1ccc(-c2ccc(Cl)cc2Cl)o1	none
O=C1c2ccccc2C(=O)N1CCSc1ncn[nH]1	none
O=C(Cc1ccccc1F)Nc1ccc2c(c1)CCC2	none
CC(=O)Nc1cccc(C(C)=NNC(=S)NC(C)C)c1	none (no result: APOBEC3A inh, AHR act, Arr AP2 block, PolyA inh, APOBEC3G inh)
CCc1ccc(C(C)=NNC(=O)c2c[nH]c3ccccc23)s1	none (no result: APOBEC3A inh, AHR act, Arr AP2 block, PolyA inh, APOBEC3G inh)
COc1ccc(C=NNC(=O)C2C(=O)NCC2c2ccccc2)c(OC)c1 (stereo not drawn)	none (no result: APOBEC3A inh, AHR act, Arr AP2 block, PolyA inh, APOBEC3G inh)
CCOc1ccccc1NC(=O)Nc1ccncc1	AHR act 139 | AHR act confirm 86 | PXR act counter 18
O=C(Nc1nc2ccccc2s1)c1ccc(OCC2CCCO2)cc1 (stereo not drawn)	AHR act 112.4 | AHR act confirm 68.7 | PXR act counter inactive
COc1ccc(/C=N/Nc2nc3ccccc3[nH]2)cc1OC	AHR act 111 (no result: UCH37 inh) | AHR act confirm 86
O=C(CSc1ncn[nH]1)N1N=C2/C(=C/c3ccccc3)CCCC2C1c1ccccc1 (stereo not drawn)	AHR act 98.1 | AHR act confirm 87.7 | PXR act counter 73.7
c1ccc(-n2cnc3ccccc32)nc1	none
